Laboratory results as given in ChEMBL document CHEMBL1156710, “Design, synthesis and characterization of some bioactive conjugates of curcumin with glycine, glutamic acid, valine and demethylenated piperic acid and study of their antimicrobial and antiproliferative properties” (2008).
In brackets after ≈: the same amount, converted by molar mass. Activity calls are given as the source filed them. The rule behind the calls is not given here.

Legend:
[1] = test system: Klebsiella aerogenes; test: Antibacterial activity against Klebsiella aerogenes after 18 hrs by broth microdilution susceptibility test; type: functional
Method in brief: (§1)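 Broth microdilution in Mueller-Hinton broth at pH 7.4. Inoculum came from a broth culture grown 4–6 h to log phase. Compound dilutions were […]. Tubes were shaken and incubated at 37 °C for 18 h, then read for turbidity. MIC is the lowest concentration with no turbidity. Each test was run in triplicate and MICs come from at least two repetitions.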

[2] = test system: Staphylococcus saprophyticus; test: Antibacterial activity against Staphylococcus saprophyticus after 18 hrs by broth microdilution susceptibility test; type: functional; method in brief: as §1
[3] = test system: Escherichia coli; test: Antibacterial activity against Escherichia coli after 18 hrs by broth microdilution susceptibility test; type: functional; method in brief: as §1
[4] = test system: Klebsiella aerogenes; test: Antibacterial activity against Klebsiella aerogenes at 20 umol/ml after 24 hrs by Kirby-Bauer's disk diffusion assay; type: functional
Method in brief: (§2)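 Kirby-Bauer disc diffusion. Compounds were dissolved in acetone and serially diluted. Sterile 6 mm discs were soaked in the solutions and dried. 1 ml of bacterial broth culture was spread on Mueller-Hinton agar plates and the discs were placed aseptically. Plates were incubated upright at 37 °C for 24 h and the inhibition zone was measured with a scale.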

[5] = test system: Enterobacter cloacae; test: Antibacterial activity against Enterobacter cloacae after 18 hrs by broth microdilution susceptibility test; type: functional; method in brief: as §1
[6] = test system: Aspergillus fumigatus; test: Antifungal activity against Aspergillus fumigatus at 20 umol/ml after 48 hrs; type: functional
Method in brief: (§3)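 Clinical fungal isolates were subcultured on Sabouraud dextrose agar. For the inoculum, cultures were grown on Sabouraud dextrose agar for 48 h at 37 °C. Conidia were dislodged into sterile saline, the suspension was brought to 5 ml, and the microconidia were counted. This suspension was swabbed over Sabouraud dextrose agar plates poured 5 mm deep, and excess was decanted. Sterile 6 mm discs were charged with compound.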

[7] = test system: Aspergillus fumigatus; test: Antifungal activity against Aspergillus fumigatus at 10 umol/ml after 48 hrs; type: functional; method in brief: as §3
[8] = test system: Candida albicans; test: Antifungal activity against Candida albicans at 20 umol/ml after 48 hrs; type: functional; method in brief: as §3
[9] = test system: Candida albicans; test: Antifungal activity against Candida albicans at 10 umol/ml after 48 hrs; type: functional; method in brief: as §3
[10] = test system: Candida parapsilosis; test: Antifungal activity against Candida parapsilosis at 20 umol/ml after 48 hrs; type: functional
Method in brief: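 Clinical isolates from diagnosed patients, subcultured on Sabouraud dextrose agar slants at 30 °C for 10–12 days. Inoculum from 48 h SDA cultures at 37 °C, dislodged into sterile saline and brought to 5 ml. Suspension swab-spread on SDA plates poured 5 mm deep, excess decanted. Sterile 6 mm discs charged with compound. Fluconazole reference.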

[11] = test system: Penicillium chrysogenum; test: Antifungal activity against Penicillium notatum at 20 umol/ml after 48 hrs; type: functional; method in brief: as §3
[12] = test system: Penicillium chrysogenum; test: Antifungal activity against Penicillium notatum at 10 umol/ml after 48 hrs; type: functional; method in brief: as §3
[13] = test system: Micrococcus; test: Antibacterial activity against Micrococcus after 18 hrs by broth microdilution susceptibility test; type: functional; method in brief: as §1
[14] = test system: Escherichia coli; test: Antibacterial activity against Escherichia coli at 20 umol/ml after 24 hrs by Kirby-Bauer's disk diffusion assay; type: functional; method in brief: as §2
[15] = test system: Micrococcus; test: Antibacterial activity against Micrococcus at 20 umol/ml after 24 hrs by Kirby-Bauer's disk diffusion assay; type: functional; method in brief: as §2
[16] = test system: Staphylococcus saprophyticus; test: Antibacterial activity against Staphylococcus saprophyticus at 20 umol/ml after 24 hrs by Kirby-Bauer's disk diffusion assay; type: functional; method in brief: as §2
[17] = test system: Enterobacter cloacae; test: Antibacterial activity against Enterobacter cloacae at 20 umol/ml after 24 hrs by Kirby-Bauer's disk diffusion assay; type: functional; method in brief: as §2
[18] = test system: Micrococcus; test: Antibacterial activity against Micrococcus at 10 umol/ml after 24 hrs by Kirby-Bauer's disk diffusion assay; type: functional; method in brief: as §2
[19] = test system: Micrococcus; test: Antibacterial activity against Micrococcus at 5 umol/ml after 24 hrs by Kirby-Bauer's disk diffusion assay; type: functional; method in brief: as §2
[20] = test system: Escherichia coli; test: Antibacterial activity against Escherichia coli at 10 umol/ml after 24 hrs by Kirby-Bauer's disk diffusion assay; type: functional; method in brief: as §2
[21] = test system: Staphylococcus saprophyticus; test: Antibacterial activity against Staphylococcus saprophyticus at 10 umol/ml after 24 hrs by Kirby-Bauer's disk diffusion assay; type: functional; method in brief: as §2
[22] = test system: Staphylococcus saprophyticus; test: Antibacterial activity against Staphylococcus saprophyticus at 5 umol/ml after 24 hrs by Kirby-Bauer's disk diffusion assay; type: functional; method in brief: as §2
[23] = test system: HeLa; test: Antiproliferative activity against human HeLa cells after 48 hrs by MTT assay; type: functional, cell-based
Method in brief: (§4)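 KB and HeLa cells were grown in DMEM with 10% heat-inactivated fetal calf serum and penicillin-streptomycin at 37 °C, 5% CO2. Cells were seeded at 5×10³ per well. After 16 h the medium was replaced with medium containing compound diluted from stock. MTT (from a 5 mg/ml 10× stock) was added for 4 h at 37 °C. Crystals were dissolved in DMSO and OD read at 570 nm, 48 h after treatment.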

[24] = test system: KB; test: Antiproliferative activity against human KB cells after 48 hrs by MTT assay; type: functional, cell-based; method in brief: as §4
[25] = test system: Enterobacter cloacae; test: Antibacterial activity against Enterobacter cloacae at 10 umol/ml after 24 hrs by Kirby-Bauer's disk diffusion assay; type: functional; method in brief: as §2
[26] = test system: Enterobacter cloacae; test: Antibacterial activity against Enterobacter cloacae at 5 umol/ml after 24 hrs by Kirby-Bauer's disk diffusion assay; type: functional; method in brief: as §2

| Structure (SMILES) | MIC [1] [mM] | Activity [2] | Activity [3] | inhibition zone (IZ) [4] [mm] | Activity [5] | MIC [3] [mM] | inhibition zone (IZ) [8] [mm] | inhibition zone (IZ) [14] [mm] | inhibition zone (IZ) [15] [mm] | Activity [1] | MIC [2] [mM] | MIC [5] [mM] | MIC [13] [mM] | inhibition zone (IZ) [16] [mm] | inhibition zone (IZ) [17] [mm] | inhibition zone (IZ) [18] [mm] | further results |
| --- | --- | --- | --- | --- | --- | --- | --- | --- | --- | --- | --- | --- | --- | --- | --- | --- | --- |
| O=C(O)/C=C/C=C/c1ccc2c(c1)OCO2 [PIPERIC ACID] | 20 (≈ 4360 µg/mL) | inactive | inactive | 8 | – | – | – | – | – | – | – | – | – | – | – | – | – |
| COc1cc(/C=C/C(=O)CC(=O)/C=C/c2ccc(OC(=O)CN)c(OC)c2)ccc1O [MONOGLYCINOYL CURCUMIN] | 5 (≈ 2130 µg/mL) | inactive | – | 18 | inactive | 20 (≈ 8510 µg/mL) | 20 | 12 | – | – | – | – | – | – | – | – | inhibition zone (IZ) [6]: 25 mm; inhibition zone (IZ) [7]: 20 mm; inhibition zone (IZ) [9]: 18 mm; inhibition zone (IZ) [10]: 14 mm; inhibition zone (IZ) [11]: 20 mm; inhibition zone (IZ) [12]: 16 mm; Activity [13]: inactive |
| O=C(O)/C=C/C=C/c1ccc(O)c(O)c1 [DEMETHYLENATED PIPERIC ACID] | – | – | inactive | – | – | – | 16 | – | 15 | inactive | 20 (≈ 4120 µg/mL) | 10 (≈ 2060 µg/mL) | 10 (≈ 2060 µg/mL) | 10 | 18 | – | – |
| COc1cc(/C=C/C(=O)CC(=O)/C=C/c2ccc(OC(=O)[C@@H](N)C(C)C)c(OC)c2)ccc1O [MONOVALINOYL CURCUMIN] | 5 (≈ 2340 µg/mL) | inactive | – | 18 | – | 10 (≈ 4680 µg/mL) | – | 13 | 26 | – | – | 2.5 (≈ 1170 µg/mL) | 2.5 (≈ 1170 µg/mL) | – | 25 | 20 | inhibition zone (IZ) [11]: 12 mm; inhibition zone (IZ) [19]: 19 mm; inhibition zone (IZ) [20]: 11 mm |
| COc1cc(/C=C/C(=O)CC(=O)/C=C/c2ccc(OC(=O)[C@@H](N)C(C)C)c(OC)c2)ccc1OC(=O)[C@@H](N)C(C)C | – | – | – | – | – | 5 (≈ 2830 µg/mL) | – | 20 | 16 | inactive | 10 (≈ 5670 µg/mL) | 5 (≈ 2830 µg/mL) | 10 (≈ 5670 µg/mL) | 14 | 20 | 13 | inhibition zone (IZ) [21]: 12 mm |
| COc1cc(/C=C/C(=O)CC(=O)/C=C/c2ccc(O)c(OC)c2)ccc1O [CURCUMIN] | – | – | – | – | – | 20 (≈ 7370 µg/mL) | 15 | 10 | – | inactive | – | – | – | – | – | – | – |
| OC(Cn1cncn1)(Cn1cncn1)c1ccc(F)cc1F [FLUCONAZOLE] | – | – | – | – | – | – | 29 | – | – | – | – | – | – | – | – | – | inhibition zone (IZ) [10]: 20 mm |
| COc1cc(/C=C/C(=O)CC(=O)/C=C/c2ccc(OC(=O)CN)c(OC)c2)ccc1OC(=O)CN | – | inactive | – | – | inactive | 20 (≈ 9650 µg/mL) | – | – | 15 | inactive | – | – | 10 (≈ 4820 µg/mL) | 14 | 12 | 13 | inhibition zone (IZ) [19]: 10 mm; inhibition zone (IZ) [21]: 12 mm; inhibition zone (IZ) [22]: 10 mm |
| COc1cc(/C=C/C(=O)CC(=O)/C=C/c2ccc(OC(=O)[C@@H](N)CCC(=O)O)c(OC)c2)ccc1OC(=O)[C@@H](N)CCC(=O)O | 20 (≈ 12500 µg/mL) | inactive | inactive | 9 | inactive | – | – | – | 18 | – | – | – | 5 (≈ 3130 µg/mL) | – | – | 16 | Activity [23]: Active; Activity [24]: Active |
| COc1cc(/C=C/C(=O)CC(=O)/C=C/c2ccc(OC(=O)/C=C/C=C/c3ccc(O)c(O)c3)c(OC)c2)ccc1OC(=O)/C=C/C=C/c1ccc(O)c(O)c1 | 20 (≈ 14900 µg/mL) | – | – | 11 | – | 10 (≈ 7450 µg/mL) | 16 | 16 | 16 | – | 20 (≈ 14900 µg/mL) | 5 (≈ 3720 µg/mL) | 10 (≈ 7450 µg/mL) | 10 | 18 | 12 | inhibition zone (IZ) [25]: 14 mm; inhibition zone (IZ) [26]: 12 mm |
